The source made the active and inactive calls.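 How the source made its calls, unless noted: active means viability at or below 30% in both replicate assays; inconclusive means viability at or below 30% in just one of the two assays; inactive means the rest.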

Here are results for 15 compounds from PubChem BioAssay.

Assay [1] can be described thus: Her2 expression decrease, cell viability multiplex – SKBR3 breast tumor cells, AlphaScreen, ATP viability, primary screen (AID 461;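 active means Her2 level under about 52% in both replicate screens, with viability over 70% of control, limit read from the data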;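 on Her2 level: lower value means less Her2 protein in the cells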;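 on viability: percent of carrier control wells set as 100% viability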). Conditions: SKBR3 Her2 protein level, 18-24 h, measured here: SKBR3 viability, ATP luminescence, at 10 µM. Background: In Alpha technology, singlet oxygen from a donor bead excites a nearby acceptor bead.
Assay [2] has as its target Receptor tyrosine-protein kinase erbB-2 (Homo sapiens) (UniProt P04626). The assay is described as above. Conditions: 18-24 h, at 10 µM, stronger effect = lower value.
A short description of assay [3]: reduced viability of SK-BR-3 breast cancer cells – cell-based, 24 h, human, pilot screen (AID 572;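 active means viability at or below 10% of carrier control in both of two separate runs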;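 further: compound exposure lasted between 18 and 24 h rather than exactly 24 h; 100% = carrier-treated control wells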). The conditions noted are these: SK-BR-3 viability, CellTiter-Glo luminescence, at 10 µM, stronger effect = lower value. Background: In ATP-based viability assays light output follows the ATP content of the culture.
A short description of assay [4]: HUVEC growth inhibition – cell-based, human, primary screen (AID 575).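 Further: 100% = median of untreated cell wells with 0.1% DMSO on each plate.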 The conditions noted are these: HUVEC proliferation, CellTiter-Glo luminescence, 72 h; at 10 µM; stronger effect = lower value. In outline:
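Material: primary human umbilical vein endothelial cells / Schedule: 72 h exposure, 37 °C, 5% CO2, 30 min RT equilibration / Signal: ATP-based CellTiter-Glo luminescent read / Read-out basis: percent of median DMSO-control luminescence / Control set: 32 DMSO-only cell-control wells (high), 32 MePR drug-control wells (low) per plate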

The nature of assay [5]: H69AR cell proliferation blockers – human, duplicate replicates, primary screen (AID 580;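 active means viability at or under a set limit in both replicates, limit being median viability minus 3 SD, cut at about 48% in these data, passing the limit was not always enough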;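 further: 100% = mean luminescence of untreated wells and 0% = no signal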). Conditions: H69AR lung tumor cells viability, ATP luminescence, 72 h; at 10 µM; stronger effect = lower value.
Assay [6] is described as follows: MRP1 drug-resistance reversers in H69AR cells – cell-based, doxorubicin co-treatment, pilot screen (AID 601;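 active means viability loss from added drug above about 55%, and viability with drug at most 40%, in both replicates, limit read from the data, passing the limit was not always enough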). Conditions: CellTiter-Glo, 72 h, at 10 µM; for differential viability (reversal): stronger effect = higher value.
Assay [7] can be described thus: yeast transport mutant growth inhibition pilot in 384-well plates, post-Golgi transport modulator project (AID 636; in the data active means inhibition above about 31%). Conditions: absorbance 615 nm, about 18 h, stronger effect = higher value.
Assay [8] in a line: growth suppression of yeast trafficking mutant, preliminary HTS, modulators of trafficking downstream of Golgi apparatus project, 1536-format plate, OD 615 nm (AID 637; in the data active means inhibition above about 30%). Conditions: yeast transport mutant growth, absorbance 615 nm, 18 h; stronger effect = higher value.
Where [9] appears, read: H69AR cells + 2 uM doxorubicin, measured here: viability with 2 uM doxorubicin, stronger effect = lower value.
The mark [10] stands for this setting: H69AR cells, compound alone cytotoxicity.

Sequence of Receptor tyrosine-protein kinase erbB-2 (Homo sapiens) (P04626 whole entry, looked up): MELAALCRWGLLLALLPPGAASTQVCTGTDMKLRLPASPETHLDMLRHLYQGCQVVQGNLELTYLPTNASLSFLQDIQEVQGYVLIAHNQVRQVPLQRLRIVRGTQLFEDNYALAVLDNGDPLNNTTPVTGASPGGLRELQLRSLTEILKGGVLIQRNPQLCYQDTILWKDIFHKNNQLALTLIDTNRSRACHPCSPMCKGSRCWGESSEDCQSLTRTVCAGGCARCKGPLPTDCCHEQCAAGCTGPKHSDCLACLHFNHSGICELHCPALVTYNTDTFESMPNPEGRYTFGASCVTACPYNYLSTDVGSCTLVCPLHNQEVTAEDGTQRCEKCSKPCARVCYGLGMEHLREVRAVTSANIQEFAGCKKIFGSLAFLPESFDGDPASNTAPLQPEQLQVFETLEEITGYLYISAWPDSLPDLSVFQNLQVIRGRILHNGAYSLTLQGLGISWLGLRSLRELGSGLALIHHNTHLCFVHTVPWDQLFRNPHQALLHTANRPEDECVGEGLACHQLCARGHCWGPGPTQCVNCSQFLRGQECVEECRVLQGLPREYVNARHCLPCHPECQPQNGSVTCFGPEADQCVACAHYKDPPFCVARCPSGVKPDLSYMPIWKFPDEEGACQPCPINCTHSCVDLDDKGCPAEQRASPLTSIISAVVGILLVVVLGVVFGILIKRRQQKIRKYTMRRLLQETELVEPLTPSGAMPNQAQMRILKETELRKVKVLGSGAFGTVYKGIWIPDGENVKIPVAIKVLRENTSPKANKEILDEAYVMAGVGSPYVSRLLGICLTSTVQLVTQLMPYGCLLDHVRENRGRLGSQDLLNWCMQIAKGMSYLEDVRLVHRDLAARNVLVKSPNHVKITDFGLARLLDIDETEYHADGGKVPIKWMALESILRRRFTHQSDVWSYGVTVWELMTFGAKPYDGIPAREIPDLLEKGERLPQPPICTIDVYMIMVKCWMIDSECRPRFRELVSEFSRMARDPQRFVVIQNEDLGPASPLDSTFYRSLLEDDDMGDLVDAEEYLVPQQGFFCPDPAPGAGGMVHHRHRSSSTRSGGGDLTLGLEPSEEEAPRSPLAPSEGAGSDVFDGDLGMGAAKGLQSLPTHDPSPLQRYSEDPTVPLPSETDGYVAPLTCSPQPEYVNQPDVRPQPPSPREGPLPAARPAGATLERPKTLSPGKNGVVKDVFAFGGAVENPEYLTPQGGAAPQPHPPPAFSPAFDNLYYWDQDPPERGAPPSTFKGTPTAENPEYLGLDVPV

Take `Cc1c[nH]c2cccc(OCC(O)CNC(C)(C)C)c12` (stereo not given): the viability in assay [1] was 91.5%; in assay [3], 91.5% (inactive); in assay [4], 100% (inactive); in assay [5], 88.3% (inactive); in assay [6] (setting [9]) it was 88%; in assay [6] (setting [10]), 88.3%. Moreover, in assay [2], the Her2 level is 96% (inactive). Besides, the differential viability (reversal) in assay [6] (H69AR cells + 2 uM doxorubicin) is 0.28% (inactive). The inhibition in assay [7] was -3.6% (inactive); in assay [8], 17.8% (inactive).

Turning to `CS(=O)(=O)c1ccc2nc(NC(=O)CCC(=O)c3cccs3)sc2c1`, the viability in assay [1] is 91%; in assay [3], 91% (inactive); in assay [4], 87.5% (inactive); in assay [5] it was 69.8% (inactive); in assay [6] (setting [9]), 74.2%; in assay [6] (setting [10]), 69.8%. In assay [2], the Her2 level was 102% (inactive). The differential viability (reversal) in assay [6] (H69AR cells + 2 uM doxorubicin) was -4.38% (inactive). The values for the inhibition in assay [7] and in assay [8] were -1.05% (inactive) and 4.35% (inactive), respectively.

In the case of `Cc1cc(Cl)cc2c1NC(=O)[C@]21[C@@H]2C(=O)N(Cc3ccccc3)C(=O)[C@@H]2[C@@H]2CCCN21`, the viability in assay [1] is 100%; in assay [3], 100% (inactive); in assay [4], 78% (inactive); in assay [5] it was 78.1% (inactive); in assay [6] (setting [9]) it was 80.9%; in assay [6] (setting [10]), 78.1%. Also, in assay [2], the Her2 level was 81% (inactive). For the same compound, the differential viability (reversal) in assay [6] (H69AR cells + 2 uM doxorubicin) is -2.8% (inactive). For the same compound, the inhibition is -3.77% (inactive) in assay [7] and 4.29% (inactive) in assay [8].

Consider `CC1=CCC2C(=O)N(c3nc(C)cc(C)n3)C(=O)C2C1` (stereo not given), for which the viability in assay [1] was 110%; in assay [3], 110% (inactive); in assay [4], 101% (inactive); in assay [5] it was 91.1% (inactive); in assay [6] (setting [9]), 95%; in assay [6] (setting [10]), 91.1%. In addition, in assay [2], the Her2 level is 80% (inactive). Also, the differential viability (reversal) in assay [6] (H69AR cells + 2 uM doxorubicin) was -3.95% (inactive). Moreover, the inhibition in assay [7] is -6.71% (inactive); in assay [8] it was 0.48% (inactive).

Consider `CC1=Nn2c(nnc2-c2cc(-c3ccccc3)n[nH]2)SC1`, for which the viability in assay [1] was 97.5%; in assay [3] it was 97.5% (inactive); in assay [4], 94.3% (inactive); in assay [5], 91.4% (inactive); in assay [6] (setting [9]), 84.4%; in assay [6] (setting [10]), 91.4%. Also, the Her2 level in assay [2] is 78% (inactive). Besides, the differential viability (reversal) in assay [6] (H69AR cells + 2 uM doxorubicin) is 7.02% (inactive). The inhibition in assay [7] is -3.47% (inactive); in assay [8], 7.05% (inactive).

For `O=C(NCC(=O)N1CCC(N2CCCCC2)CC1)C1CCCCC1`, the viability in assay [1] is 88.5%; in assay [3] it was 88.5% (inactive); in assay [4] it was 106% (inactive); in assay [5], 94.4% (inactive); in assay [6] (setting [9]), 92.5%; in assay [6] (setting [10]) it was 94.4%. In assay [2], the Her2 level is 108% (inactive). Further, in assay [6] (H69AR cells + 2 uM doxorubicin), the differential viability (reversal) is 1.99% (inactive). Further, the inhibition is -5.84% (inactive) in assay [7] and -4.43% (inactive) in assay [8].

Consider `O=C(CN(Cc1ccc2c(c1)OCO2)C(=O)CNS(=O)(=O)c1ccccc1)NCc1ccco1`, for which the viability in assay [1] was 97%; in assay [3] it was 97% (inactive); in assay [4], 107% (inactive); in assay [5], 99.4% (inactive); in assay [6] (setting [9]), 97%; in assay [6] (setting [10]) it was 99.4%. In addition, the Her2 level in assay [2] is 86.5% (inactive). Further, the differential viability (reversal) in assay [6] (H69AR cells + 2 uM doxorubicin) is 2.35% (inactive). Further, the inhibition is 0.41% (inactive) in assay [7] and -1.31% (inactive) in assay [8].

On to `Cc1cccc(-n2nnc(C(=O)NCc3ccccc3)c2N)c1`, for which the viability in assay [1] is 110%; in assay [3] it was 110% (inactive); in assay [4], 102% (inactive); in assay [5] it was 90.4% (inactive); in assay [6] (setting [9]) it was 87%; in assay [6] (setting [10]) it was 90.4%. Also, in assay [2], the Her2 level is 84.5% (inactive). In addition, in assay [6] (H69AR cells + 2 uM doxorubicin), the differential viability (reversal) is 3.36% (inactive). Besides, the inhibition in assay [7] was 0.92% (inactive); in assay [8] it was -3.45% (inactive).

`O=C(Cn1nnc2ccccc2c1=O)NC1CCCc2ccccc21` (stereo not given): the viability in assay [1] was 77%; in assay [3] it was 77% (inactive); in assay [4] it was 101% (inactive); in assay [5], 103% (inactive); in assay [6] (setting [9]), 95.4%; in assay [6] (setting [10]), 103%. Further, the Her2 level in assay [2] was 97.5% (inactive). Also, the differential viability (reversal) in assay [6] (H69AR cells + 2 uM doxorubicin) is 7.25% (inactive). Also, the values for the inhibition in assay [7] and in assay [8] were -2.67% (inactive) and 4.68% (inactive), respectively.

Turning to `CCC(C)N=C1SCC(C)(/C=N/O)S1` (stereo not given), the viability in assay [1] was 97%; in assay [3] it was 97% (inactive); in assay [4], 116% (inactive); in assay [5], 104% (inactive); in assay [6] (setting [9]), 95.8%; in assay [6] (setting [10]), 104%. For the same compound, the Her2 level in assay [2] is 88.5% (inactive). Also, the differential viability (reversal) in assay [6] (H69AR cells + 2 uM doxorubicin) was 7.86% (inactive). The figures for the inhibition in assay [7] and in assay [8] were -2.37% (inactive) and -0.98% (inactive), respectively.

Consider `CCN1C(=O)c2cccc3c(NC(=O)c4ccc5c(c4)OCCO5)ccc1c23`, for which the viability in assay [1] was 108%; in assay [3], 108% (inactive); in assay [4] it was 55.5% (inactive); in assay [5] it was 52.2% (inactive); in assay [6] (setting [9]), 72.5%; in assay [6] (setting [10]), 52.2%. Further, the Her2 level in assay [2] was 89% (inactive). Moreover, in assay [6] (H69AR cells + 2 uM doxorubicin), the differential viability (reversal) was -20.3% (inactive). For the same compound, the inhibition in assay [7] is -4.81% (inactive); in assay [8], 0.63% (inactive).

`O=C(CNC(=O)c1ccccc1C(=O)O)c1ccccc1`: the viability in assay [1] was 128%; in assay [3] it was 128% (inactive); in assay [4], 100% (inactive); in assay [5], 90% (inactive); in assay [6] (setting [9]) it was 82.8%; in assay [6] (setting [10]), 90%. Moreover, the Her2 level in assay [2] was 79.5% (inactive). The differential viability (reversal) in assay [6] (H69AR cells + 2 uM doxorubicin) is 7.15% (inactive). The inhibition in assay [7] was 2.6% (inactive); in assay [8], -0.49% (inactive).

On to `c1ccc(CC2CCN(c3nc4ccccc4n4nnnc34)CC2)cc1`, for which the viability is 84% in assay [1]; 84% (inactive) in assay [3]; 88.6% (inactive) in assay [4]; 81.5% (inactive) in assay [5]; 73.2% in assay [6] (setting [9]); 81.5% in assay [6] (setting [10]). The Her2 level in assay [2] was 86% (inactive). The differential viability (reversal) in assay [6] (H69AR cells + 2 uM doxorubicin) is 8.36% (inactive). Moreover, the inhibition was 0% (inactive) in assay [7] and 1.5% (inactive) in assay [8].

For `CCc1cccc2c(=O)c(C(=O)N3CCCCCC3)c[nH]c12`, the viability was 104% in assay [1]; 104% (inactive) in assay [3]; 98.4% (inactive) in assay [4]; 97.5% (inactive) in assay [5]; 96.1% in assay [6] (setting [9]); 97.5% in assay [6] (setting [10]). For the same compound, the Her2 level in assay [2] is 102% (inactive). Further, the differential viability (reversal) in assay [6] (H69AR cells + 2 uM doxorubicin) was 1.41% (inactive). The inhibition in assay [7] is -2% (inactive); in assay [8], -6.94% (inactive).

In the case of `CCn1ncc(C2=NOC(C(=O)NCc3ccccc3)C2)c1C` (stereo not given), the viability in assay [1] was 91%; in assay [3] it was 91% (inactive); in assay [4], 43.2% (inactive); in assay [5] it was 27.5% (active); in assay [6] (setting [9]), 60.4%; in assay [6] (setting [10]) it was 27.5%. Besides, in assay [2], the Her2 level was 82.5% (inactive). Besides, the differential viability (reversal) in assay [6] (H69AR cells + 2 uM doxorubicin) is -33% (inactive). In addition, the inhibition in assay [7] is -6.18% (inactive); in assay [8], -1.9% (inactive).

The viability is a read-out of living cells in per cent, often relative to untreated cells. As usually defined, the inhibition is the relative decrease from the control value, in per cent.
